Measured values: PubChem BioAssay AID719 (SRMLSC, 2007)
About 940 (1.1%) of roughly 85,000 compounds were called active.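 The calls were made as follows: active = viability at or below 50% in the single dose screen; inactive = viability above 50%.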 Only a selection was taken, and actives are over-represented in it overall.

Test: antiproliferative effect on LL 47 fibroblasts – human, LL 47 cells, CellTiter-Glo luminescence, primary screen (AID 719);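 also: compound exposure lasted 72 h before the ATP readout; 100% = median luminescence of untreated cell-only wells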
Conditions: LL 47 human lung fibroblast viability, ATP luminescence; at 10 µM; stronger effect = lower value
Procedure, shortened: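 Test system: LL 47 human lung fibroblasts / Incubation: 72 h compound exposure at 37 °C after overnight plating / Technique: luminescent ATP detection, CellTiter-Glo / Compound dosing: 0.1% DMSO in all compound wells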
In the case of `CC1(C)NC(=O)N(CCCCSc2ccc(Cl)cc2)C1=O`, the viability is reported as 95% (inactive). For `Cc1ccc(-c2noc(CSc3nnc(-c4ccncc4)n3-c3ccc(F)cc3)n2)cc1`, the viability was 80.8% (inactive). In the case of `COc1ccc(-c2cc(C(F)(F)F)nc(NCc3cccnc3)n2)cc1`, the viability is reported as 87.3% (inactive). In the case of `CCc1ccc(NC(=O)CN2C(=O)CSC2=O)cc1`, the viability is reported as 100% (inactive). With `CC(C)(C)NC(=O)Cn1c(SCC(=O)Nc2nccs2)nc2ccccc21` the viability was 93.8% (inactive). For `COC(=O)COc1ccc(S(=O)(=O)Nc2ccc(NC(C)=O)cc2)cc1`, the viability was 104% (inactive). For `CC(OC(=O)CN1C(=O)C2CCCCC2C1=O)C(=O)Nc1ncc(Cl)cc1Cl` (stereo not drawn), the viability was 98.2% (inactive). In the case of `COC(=O)C(NC(C)=O)(Nc1nc2c(s1)CCCC2)C(F)(F)F` (stereo not drawn), the viability is reported as 103% (inactive). With `CCOc1cc(NC(=O)c2ccco2)c(OCC)cc1NC(=O)COc1ccccc1` the viability was 99.7% (inactive). For `CCCn1c(C(Cc2ccccc2)NC(=O)COC)nc2ccccc21` (stereo not drawn), the viability was 93.2% (inactive). With `CCOc1ccc(Nc2oc(Cc3ccccc3)nc2C#N)cc1` the viability was 99.8% (inactive). With `CC[C@]1(O)CC2CN(CCc3c([nH]c4ccccc34)[C@@](C(=O)OC)(c3cc4c(cc3OC)N(C=O)[C@H]3[C@@](O)(C(=O)OC)[C@H](OC(C)=O)[C@]5(CC)C=CCN6CC[C@]43[C@@H]65)C2)C1` (stereo partly drawn) the viability was 44.6% (active). With `CCOc1ccc(S(=O)(=O)Nc2ccc(S(=O)(=O)Nc3cc(OC)ccc3OC)cc2)cc1` the viability was 105% (inactive). For `CCOc1ccccc1NC(=O)C1CCCN(C(=O)Nc2ccccc2)C1` (stereo not drawn), the viability was 106% (inactive). For `C/C=C/C(=O)Nc1nnc(C(C)C)s1`, the viability was 103% (inactive). In the case of `O=C(/C=C/c1ccc(Cl)cc1Cl)c1cccnc1`, the viability is reported as 79% (inactive). For `Cc1cccc(NC(=O)Nc2cccc(Oc3c(F)c(F)c(F)c(F)c3F)c2)c1`, the viability was 49.6% (active). For `Cc1ccc(N(Cc2ccc(C(=O)Nc3ccccc3C(=O)NCc3ccco3)cc2)S(C)(=O)=O)cc1C`, the viability was 97% (inactive). With `CS(=O)(=O)n1nc(-c2ccccc2)nc1NCc1ccco1` the viability was 105% (inactive). With `COC(=O)Nc1nc2ccc(Sc3ccccc3)cc2[nH]1` the viability was 47.2% (active). For `CCCNC(=O)CN(Cc1ccccc1F)S(=O)(=O)c1ccc(C)cc1`, the viability was 105% (inactive). With `Cc1nc(NC(=O)C2CCCCC2)sc1C` the viability was 108% (inactive). In the case of `COc1ccccc1-c1nc(C#N)c(N2CCC(C(N)=O)CC2)o1`, the viability is reported as 89.3% (inactive). In the case of `CCOc1ccc(NS(=O)(=O)c2ccc(OCC(=O)NCCCOC)cc2)cc1`, the viability is reported as 40.2% (active). In the case of `CCC(C(=O)NCc1ccc(OC)cc1)n1nc(C)n2c(cc3occc32)c1=O` (stereo not drawn), the viability is reported as 95.5% (inactive). With `CO/N=C(/CS(=O)(=O)c1ccc(Br)cc1)c1ccc(OC)cc1` the viability was 90.9% (inactive). With `COc1ccc(-c2cc(C(F)(F)F)nc(S(C)(=O)=O)n2)cc1OC` the viability was 2.93% (active). For `CCN1CCN(C(c2cccnc2)c2cc(Cl)c3cccnc3c2O)CC1` (stereo not drawn), the viability was 75.3% (inactive). In the case of `C/C(=N\NC(=O)c1nc(C)cc(C)n1)c1ccccc1`, the viability is reported as 106% (inactive). For `COc1ccc(CNCCCO)cc1OC`, the viability was 95.2% (inactive). With `COc1ccccc1NC1=NC(c2ccc(Cl)cc2)N=C(N)N1` (stereo not drawn) the viability was 45.8% (active). With `CCOC(=O)c1c(N=CN(C)C)c(C#N)c2n1CCCC2` the viability was 98.2% (inactive). With `CCc1ccc2c(c1)C1(NN=C(c3ccccc3)S1)C(=O)N2` (stereo not drawn) the viability was 32.1% (active). For `Cc1cccc(OCCCC(=O)Nc2ccc(S(=O)(=O)N3CCCC3)cc2)c1`, the viability was 98.6% (inactive). For `CC1CCN(C(=O)c2cc3nc(C4CC4)cc(C(F)(F)F)n3n2)CC1`, the viability was 96.3% (inactive). With `CCOC(=O)c1ccc2c(c1)nc(C)n2CC` the viability was 103% (inactive). With `CN1CCN(CCCNC(=O)c2cc3c(=O)oc4ccccc4c3s2)CC1` the viability was 105% (inactive). In the case of `N#CC1=C(N)N(c2ccccc2)C2=C(C(=O)CCC2)C1c1ccccc1` (stereo not drawn), the viability is reported as 93.1% (inactive). For `CC(=O)NC1=NN(C(C)=O)C(C)(c2ccc(Cl)s2)S1` (stereo not drawn), the viability was 67.1% (inactive). For `Oc1c(CN2CCN(c3ccc(F)cc3)CC2)cc(Cl)c2cccnc12`, the viability was 22.4% (active). For `Cc1ccccc1CSCCNC(=O)c1ccc(Cl)c(S(=O)(=O)N2CCOCC2)c1`, the viability was 97.8% (inactive). With `CCOC(=O)c1sc(NC(=O)CCN2CCOCC2)c(C(=O)OCC)c1C` the viability was 80.1% (inactive). With `CCCc1[nH]nc2c1C(c1ccc(OC)c(Cn3nc(C)c(Br)c3C)c1)C(C#N)=C(N)O2` (stereo not drawn) the viability was 95.9% (inactive). For `CCCc1[nH]nc2c1C(c1ccc(OC(=O)c3ccco3)cc1)C(C#N)=C(N)O2` (stereo not drawn), the viability was 95.1% (inactive). For `CCOc1cc(N2CCOCC2)c(OCC)cc1NC(=O)COc1cccc2cccnc12`, the viability was 31% (active). For `CC(=O)CCS(=O)(=O)c1ccc(C)c(C)c1`, the viability was 32.5% (active). In the case of `Oc1c(Cl)cc(Cl)c(Cl)c1Cc1c(O)c(Cl)cc(Cl)c1Cl`, the viability is reported as 46.4% (active). With `Cc1ccc(C)c(NC2=NCC(=O)N2c2ccc3c(c2)OCCO3)c1` the viability was 120% (inactive). In the case of `CC1(C)CCc2nc(SCc3ccccc3)c(C#N)cc2C1`, the viability is reported as 95.3% (inactive). With `COc1ccc(NC(=O)CCN2CCCC2)c(OC)c1` the viability was 104% (inactive). For `Fc1ccccc1/C=C1\CCCC2=C1Nc1ncnn1C2c1ccccc1F` (stereo not drawn), the viability was 3.89% (active). For `CCCc1[nH]nc2c1C(c1ccc(Br)s1)C(C#N)=C(N)O2` (stereo not drawn), the viability was 33.5% (active). With `Cc1cccc2nc(CSc3nc4[nH]ncc4c(=O)n3-c3cccc(Cl)c3)cc(=O)n12` the viability was 68.1% (inactive). For `CCn1c(=O)c(=O)n(CC)c2cc(S(=O)(=O)N3CCc4ccccc43)ccc21`, the viability was 70.5% (inactive). With `Cc1cc(=O)oc2cc(NC(=O)C3CC(=O)N(Cc4ccccc4)C3)ccc12` (stereo not drawn) the viability was 103% (inactive). In the case of `Cc1cc(O)cc(O)c1C(=O)Cc1cnn(-c2ccccc2)c1`, the viability is reported as 98.6% (inactive). In the case of `CC(=O)c1sc(NC(=O)c2ccc(C)cc2)nc1C`, the viability is reported as 105% (inactive). For `CCCc1nc2sc3c(c2c(=O)n1NC(=O)CCCl)CCCC3`, the viability was 80.4% (inactive). For `O=C(c1cccc(C(=O)N2CCN(c3ccc(F)cc3)CC2)c1)N1CCN(c2ccc(F)cc2)CC1`, the viability was 97.2% (inactive). For `CC1=C(C(=O)Nc2ccccc2)C(c2ccco2)C(C#N)=C(SCC(N)=O)N1` (stereo not drawn), the viability was 88.2% (inactive). For `O=C(c1cccc(S(=O)(=O)N2CCOCC2)c1)N1CCOCC1`, the viability was 104% (inactive). With `O=C(c1ccccc1Oc1ccccc1)N1CCN(c2ccc(F)cc2)CC1` the viability was 99.7% (inactive). In the case of `COc1ccc(N2CCN(Cc3ccc(Br)s3)CC2)cc1`, the viability is reported as 100% (inactive).
